# Results as given in PMC2574667 (Journal of Medicinal Chemistry, 2008).
# “Also recorded” adds a separate entry of the source. Like-named read-outs stand apart in the source and are kept apart here.
# Legend:
# [1] = type: physicochemical
# How it was run: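 Hydrolysis at 37 °C was run in 0.1 M phosphate pH 7.4 or 0.05 M citrate pH 3.8–4.6, in light-protected sealed bottles. Daily aliquots were scanned 200–400 nm for up to 11 days. First-order k came from ln(At − Ainf) versus time, with Ainf extrapolated when the reaction was incomplete. Runs in 1.0 M NaOH were followed directly in a thermostated spectrophotometer cell. Other media: NaOH, glycine/NaOH pH 10, phosphate pH 8.1.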
# [2] = first order in hydroxide ion; cited from earlier work
# Nitrite accumulation = type: physicochemical; details: 37 °C; for nitrite recovery: 24 h incubation, PBS and cell culture medium containing 2.5% fetal calf serum
# How it was run: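 Compound at 0.25–1 mM was incubated 24 h at 37 °C, without cells, in PBS or in RPMI containing 2.5% fetal calf serum. NO release was estimated as accumulated nitrite by Griess assay. Solutions assayed immediately after dissolution served as the zero point.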
# [3] = tested on: N-acetylglucosaminidase from jack bean; test: Glycosidase-induced hydrolysis, jack bean enzyme; type: biochemical; details: 37 °C; for k, first order rate constant of enzymatic hydrolysis: JB enzyme 0.11 units/mL, 0.1 M phosphate pH 7.4, ultraviolet spectrophotometry
# How it was run: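 Jack bean β-N-acetylglucosaminidase (0.11 units/mL) was incubated with substrate (0.09–0.16 mM initial) at 37 °C in 0.1 M phosphate, pH 7.4, with 0.05 mM DTPA. NO was detected by chemiluminescence until evolution ceased, and the trace was integrated per mole of compound. Nitrite in the remaining solution was measured by Griess. First-order rate constants came from UV absorbance at 227 or 256 nm. Enzyme activity was checked with PNP-NAG at 25 °C.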
# [4] = tested on: intracellular L. major amastigotes; test: Assay for leishmanicidal activity in infected macrophages; type: cell-based, Leishmania major; details: 125 or 250 µM, up to 72 h, macrophages from iNOS-deficient mice
# How it was run: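 Macrophages were thioglycolate-elicited from the peritoneum of C57BL/6 iNOS-deficient mice, harvested 4 days after ip thioglycolate, and plated at 3 × 10^5/well in RPMI-1640 with 2.5% or 5% FBS. They were infected 4 h at 5:1 with lesion-derived MHOM/IL/81/FE/BNI amastigotes, then treated 72 h with medium and compound refreshed at 24 and 48 h. Diff-Quick counts at 0, 48 and 72 h gave parasites per 100 macrophages, as mean ±SD.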
# [5] = tested on: peritoneal exudate macrophages from iNOS-deficient mice; test: Nitrite accumulation; type: cell-based; details: 0.25 mM, medium with 2.5% fetal calf serum, iNOS^−/− mouse macrophages, 24 h
# How it was run: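 Peritoneal exudate macrophages from iNOS-deficient mice were cultured 24 h at 37 °C in RPMI containing 2.5% fetal calf serum with 0.25 mM compound, alongside cell-free medium and PBS. Supernatants were harvested and cumulative NO was estimated as nitrite by Griess assay. Further runs used 125 or 250 µM with 0–5% FCS.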
# [6] = tested on: peritoneal exudate macrophages from iNOS-deficient mice; test: Viability of macrophage monolayers; type: cell-based, mouse; details: concentrations tested (125 or 250 µM); trypan blue staining, MTT assay
# How it was run: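 Infected macrophage monolayers from iNOS-deficient mice were exposed to compound at 125 or 250 µM. Viability was checked by microscopy with trypan blue staining of dead cells. Mitochondrial activity of the whole monolayer was read photometrically as MTT reduction to formazan, in triplicate.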
# [7] = target: N-acetylglucosaminidase from human placenta (Homo sapiens, UniProt P07686); test: Glycosidase-induced hydrolysis, human placenta enzyme; type: biochemical; details: HP enzyme 0.044 units/mL, 37 °C, 0.1 M phosphate pH 7.4; ultraviolet spectrophotometry
# Sequence of N-acetylglucosaminidase from human placenta (P07686 122-311 limits assumed): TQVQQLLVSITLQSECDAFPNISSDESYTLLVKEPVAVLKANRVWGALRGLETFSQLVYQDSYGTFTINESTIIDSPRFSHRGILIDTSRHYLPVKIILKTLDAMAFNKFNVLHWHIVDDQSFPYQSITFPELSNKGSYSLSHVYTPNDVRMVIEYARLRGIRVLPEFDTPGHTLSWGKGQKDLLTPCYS
# Sequence of N-acetylglucosaminidase from human placenta (P07686 315-556 limits assumed): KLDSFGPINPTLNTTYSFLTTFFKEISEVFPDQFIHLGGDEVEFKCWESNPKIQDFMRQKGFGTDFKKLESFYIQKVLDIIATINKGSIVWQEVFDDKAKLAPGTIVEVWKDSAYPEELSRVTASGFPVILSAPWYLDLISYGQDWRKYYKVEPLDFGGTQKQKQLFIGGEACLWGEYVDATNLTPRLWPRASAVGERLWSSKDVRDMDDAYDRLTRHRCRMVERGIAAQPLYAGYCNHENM
# [8] = phosphate buffer, pH 7.4, half-life pH 7.4, 0.1 M phosphate pH 7.4, 37 °C
compound,measurement,setting,value
CCN(CC)/[N+]([O-])=N/O[C@@H]1O[C@H](CO)[C@@H](O)[C@H](O)[C@H]1O [3a],half-life,[1]; [8],> 14400 min
same,rate constant kOH^– of base-induced hydrolysis,[2],0.0053 M⁻¹ s⁻¹
"CCN(CC)/[N+]([O-])=N/O[C@H]1O[C@H](CO)[C@@H](O)[C@H](O)[C@@H]1O [5a, O^2-(α-D-Mannopyranosyl) 1-(N, N-Diethylamino)diazen-1-ium-1,2-diolate]",nitrite recovery,Nitrite accumulation,little or no nitrite
same,NO generation on incubation with N-acetylglucosaminidase,[3]; parallel incubation to 9a,Negligible NO generation
same,half-life,"[1]; citrate buffer, pH 4.6, half-life pH 4.6, 0.05 M citrate pH 4.6, 37 °C",> 14400 min
same,effect on number of intracellular L. major parasites,[4],borderline significance
"[O-][N+](=NO[C@H]1O[C@H](CO)[C@@H](O)[C@H](O)[C@@H]1O)N1CCCC1 [5b, O^2-(α-D-Mannopyranosyl) 1-(Pyrrolidin-1-yl)diazen-1-ium-1,2-diolate]",effect on number of intracellular L. major parasites,[4],only one of the mannosides (5a) showed any activity
"CCN(CC)/[N+]([O-])=N/O[C@@H]1O[C@@H](C)[C@@H](O)[C@@H](O)[C@@H]1O [7a, O^2-(β-L-Fucopyranosyl) 1-(N,N-Diethylamino)diazen-1-ium-1,2-diolate]",effect on number of intracellular L. major parasites,[4],Neither of the fucose derivatives had any perceivable effect
"C[C@@H]1O[C@H](ON=[N+]([O-])N(C)C)[C@@H](O)[C@H](O)[C@@H]1O [7c, O^2-(β-L-Fucopyranosyl) 1-(N,N-Dimethylamino)diazen-1-ium-1,2-diolate]",effect on number of intracellular L. major parasites,[4],Neither of the fucose derivatives had any perceivable effect
"CCN(CC)/[N+]([O-])=N/O[C@@H]1O[C@H](CO)[C@@H](O)[C@H](O)[C@H]1NC(C)=O [9a, O^2-(N-Acetyl-β-D-glucosaminyl) 1-(N,N-Diethylamino)diazen-1-ium-1,2-diolate]",nitrite recovery,Nitrite accumulation,10−20%
same,increase of nitrite yield by macrophages,[5],approximately doubled
same,toxicity to the macrophage host cells,[6],no observable toxicity
same,"k, first order rate constant of enzymatic hydrolysis",[3],0.00062 s⁻¹
same,increase in hydrolysis rate relative to 9b,[1]; pH 7.4 phosphate buffer,> 20 fold
same,half-life,[1]; [8],~720 min
same,"k, first order rate constant of enzymatic hydrolysis",[7],0.00041 s⁻¹
same,effect on number of intracellular L. major parasites,[4],highly significant decrease; also recorded: decidedly antileishmanial
"CC(=O)N[C@H]1[C@H](O/N=[N+](\[O-])N2CCCC2)O[C@H](CO)[C@@H](O)[C@@H]1O [9b, O^2-(β-D-N-Acetylglucosaminyl) 1-(Pyrrolidin-1-yl)diazen-1-ium-1,2-diolate]",hydrolysis in PBS relative to 9a,"Nitrite accumulation; PBS, nitrite yield, 24 h",more than an order of magnitude slower
same,toxicity to the macrophage host cells,[6],no observable toxicity
same,"k, first order rate constant of enzymatic hydrolysis",[3],0.00031 s⁻¹
same,"k, first order rate constant of enzymatic hydrolysis",[7],0.00036 s⁻¹
same,effect on number of intracellular L. major parasites,[4],highly significant decrease; also recorded: decidedly antileishmanial
"CCN(CC)/[N+]([O-])=N/O[C@H]1C[C@@H](O)[C@H](O)[C@@H](CO)O1 [11a, O^2-[2-Deoxy-β-D-glucopyranosyl] 1-(N,N-Diethylamino)diazen-1-ium-1,2-diolate]",half-life,[1]; [8],~720 min
O=NO [Nitrite ion],effect on number of intracellular L. major parasites,[4],devoid of antileishmanial activity
"CCN(CC)/[N+]([O-])=N\OC1CCCCO1 (centres unmarked) [compound 12, O^2-Tetrahydropyran-2-yl 1-(N,N-Diethylamino)diazen-1-ium-1,2-diolate]",hydrolysis time,"[1]; all pH values studied, 37 °C",within minutes
"COC(=O)CCC(=O)NO[C@@H]1O[C@H](CO)[C@@H](O)[C@H](O)[C@H]1NC(C)=O [compound 13, N-(β-D-N′-Acetylglucosaminyloxy)succinamate O-Methyl Ester, reference compound]",effect on number of intracellular L. major parasites,[4],did not have any effect
